In data set [1] the test system is Nucleic Acid. Nature of the data set: Binding affinity to calf thymus DNA assessed as intercalation measuring viscosity index at compound to DNA molar ratio of 0.2 at pH 7 by viscometry method. The class given is nucleic-acid assay. The settings on record: Bos taurus.
The subject of data set [2] is Nucleic Acid. Nature of the data set: Binding affinity to calf thymus DNA assessed as binding constant at pH 7 by fluorescence quenching assay. In kind it is nucleic-acid assay. The following applies: Bos taurus. In short, it runs like this: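 Calf thymus DNA in sodium cacodylate buffer (I = 0.05 mol dm⁻³, pH 7.0) was sonicated and filtered, with concentration taken as phosphate. Portions of DNA were added to the buffered compound, keeping absorbance below 0.05 at the excitation wavelength and DMSO below 1%. Emission was recorded from 350 to 600 nm. Ks came from non-linear Scatchard fitting, recalculated at fixed n = 0.2.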

Data set [3] relates to HCT-116. Nature of the data set: Cell cycle arrest in human HCT116 cells assessed as accumulation at Sub G0/G1 phase at 5 uM after 24 hrs by flow cytometric analysis (reference value: 3 %). The class given is functional.
The test system of data set [4] is HCT-116. The data set is described as follows: Cell cycle arrest in human HCT116 cells assessed as accumulation at S phase at 5 uM after 48 hrs by flow cytometric analysis (reference value: 35 %). The class given is functional. Background: In flow cytometry, cells or beads pass a laser one at a time.
Data set [5] has as its system HCT-116. Nature of the data set: Cell cycle arrest in human HCT116 cells assessed as accumulation at G0/G1 phase at 5 uM after 48 hrs by flow cytometric analysis (reference value: 40 %). The class given is functional.
In data set [6] the test system is HCT-116. The data set is described as follows: Cell cycle arrest in human HCT116 cells assessed as accumulation at S phase at 5 uM after 24 hrs by flow cytometric analysis (reference value: 39 %). The class given is functional.
Data set [7] deals with HCT-116. Nature of the data set: Antitumor activity against human HCT116 cells assessed as growth inhibition after 72 hrs by MTT assay. In kind it is functional, cell-based. In short, it runs like this: (§1)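 MCF-7, SW 620, HCT 116 and H 460 were grown as monolayers in DMEM, and MOLT-4 in suspension in RPMI, all with 10% FBS, 2 mM L-glutamine and penicillin/streptomycin at 37 °C in 5% CO2. Cells were seeded at 1×10^4 to 3×10^4 cells/mL on day 0. Compounds were added in ten-fold dilutions (10^-8 to 10^-4 M) for 72 h, then read by MTT at 570 nm. IC50 came from linear regression of percentage growth. Quadruplicate, at least two experiments.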
On the technique in general: Tetrazolium dyes change colour on reduction, which living cells bring about.

Data set [8] is described as follows: Drug uptake in human H460 cell cytoplasm at 100 uM after 2 hrs by fluorescence microscopy. The class given is ADME, cell-based. The settings on record: h460, 2 h. In short, it runs like this: (§2)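 H 460 cells were grown on cover slips (100,000 cells/well) in DMEM at 37 °C for 24 h. They were then exposed to 100 µM compound for 120 min, rinsed twice with PBS, and examined immediately for intrinsic compound fluorescence under a fluorescence microscope.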

In data set [9] the test system is HCT-116. The data set is described as follows: Cell cycle arrest in human HCT116 cells assessed as accumulation at G2/M phase at 5 uM after 48 hrs by flow cytometric analysis (reference value: 25 %). In kind it is functional.
Data set [10] has as its system MOLT-4. The data set is described as follows: Antitumor activity against human MOLT4 cells assessed as growth inhibition after 72 hrs by MTT assay. In kind it is functional, cell-based. In short, it runs like this: as §1
The nature of data set [11]: Drug uptake in human H460 cell cytoplasm at 100 uM after 24 hrs by fluorescence microscopy. In kind it is ADME, cell-based. The settings on record: h460, 24 h.
Data set [12] concerns HCT-116. Nature of the data set: Cell cycle arrest in human HCT116 cells assessed as accumulation at Sub G0/G1 phase at 5 uM after 48 hrs by flow cytometric analysis (reference value: 1 %). The class given is functional.
The subject of data set [13] is HCT-116. The data set is described as follows: Cell cycle arrest in human HCT116 cells assessed as accumulation at G0/G1 phase at 5 uM after 24 hrs by flow cytometric analysis (reference value: 40 %). In kind it is functional.
Data set [14] concerns HCT-116. The data set is described as follows: Cell cycle arrest in human HCT116 cells assessed as accumulation at G2/M phase at 5 uM after 24 hrs by flow cytometric analysis (reference value: 21 %). The class given is functional.
The subject of data set [15] is SW-620. Nature of the data set: Antitumor activity against human SW620 cells assessed as growth inhibition after 72 hrs by MTT assay. In kind it is functional, cell-based. In a few lines: as §1
Data set [16] has as its system MCF7. Nature of the data set: Antitumor activity against human MCF7 cells assessed as growth inhibition after 72 hrs by MTT assay. The following applies: MCF7, 72 h. The class given is functional, cell-based. In a few lines:
as §1

A short description of data set [17]: Drug uptake in human H460 cell nucleus at 100 uM after 2 hrs by fluorescence microscopy. The settings on record: h460, 2 h. In kind it is ADME, cell-based. In short, it runs like this: as §2
Data set [18] relates to NCI-H460. Nature of the data set: Antitumor activity against human H460 cells assessed as growth inhibition after 72 hrs by MTT assay. The class given is functional, cell-based. In short, it runs like this: as §1
The subject of data set [19] is NCI-H460. The data set is described as follows: Drug uptake in human H460 cells assessed as colocalization with endoplasmic reticulum at 100 uM after 2 hrs by fluorescence microscopy. The class given is ADME, cell-based. The following applies: nci-h460, 2 h.
For data set [20], the system named is Nucleic Acid. Nature of the data set: Binding affinity to calf thymus DNA assessed as change in melting temperature at compound to DNA molar ratio of 0.2 at pH 7 by thermal denaturation assay. In kind it is nucleic-acid assay. The following applies: Bos taurus. In a few lines: (§3)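 Absorbance of ct-DNA alone or with compound at 260 nm was recorded against temperature in sodium cacodylate buffer (I = 0.05 mol dm⁻³, pH 7.0). r = [compound]/[polynucleotide]. Ligand absorbance was subtracted and curves were normalised. Tm was the transition midpoint, taken from the first-derivative maximum or by tangent method. ΔTm = Tm(complex) − Tm(free DNA), averaged over at least two runs, ±0.5 °C.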

The test system of data set [21] is Nucleic Acid. Nature of the data set: Binding affinity to calf thymus DNA assessed as binding constant at pH 7 by UV-visible spectrophotometry. The settings on record: Bos taurus. In kind it is nucleic-acid assay. In a few lines:
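Sonicated, filtered ct-DNA was quantified as phosphate. It was added in portions to the compound solution in sodium cacodylate buffer (I = 0.05 mol dm⁻³, pH 7.0), and absorbance changes were followed. Ks came from non-linear least-squares fitting to the Scatchard equation, with Ks recalculated for a fixed n of 0.2.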

For data set [22], the system named is Nucleic Acid. Nature of the data set: Binding affinity to calf thymus DNA by CD-Spectroscopy. In kind it is nucleic-acid assay. The settings on record: Bos taurus.
The test system of data set [23] is Nucleic Acid. Nature of the data set: Binding affinity to calf thymus DNA assessed as change in melting temperature at compound to DNA molar ratio of 0.1 at pH 7 by thermal denaturation assay. The class given is nucleic-acid assay. The settings on record: Bos taurus. In short, it runs like this:
as §3

The subject of data set [24] is Nucleic Acid. Nature of the data set: Binding affinity to calf thymus DNA assessed as change in melting temperature at compound to DNA molar ratio of 0.3 at pH 7 by thermal denaturation assay. In kind it is nucleic-acid assay. The following applies: Bos taurus. In short, it runs like this: as §3
A short description of data set [25]: Aqueous solubility of the compound. In kind it is physicochemical. The following applies: buffer.

These results are taken from ChEMBL document CHEMBL1938303, “Novel biologically active nitro and amino substituted benzimidazo[1,2-a]quinolines” (Bioorg Med Chem, 2011).

Active and inactive are the calls of the source. The calls are words filed in the database; no cut-off is given here.

Consider `CC[n+]1c(-c2ccccc2)c2cc(N)ccc2c2ccc(N)cc21`, for which, in data set [1], the result was Active. Moreover, the log Ks in [2] was determined as 6.

As to `Cl.N#Cc1cc2cc(N)ccc2n2c1nc1ccccc12`, the Activity in [3] is given as 4%; in data set [4], 31%; in [5], 45%; in data set [6], 20%; in data set [9] it was 24%; in [12] it was 4%. In addition, the Activity in data set [13] is 55%; in data set [14], 25%. For the same compound, the concentration for half-maximal inhibition (IC50) (in general, the concentration needed to halve the response being measured) in data set [7] (Homo sapiens, HCT-116, 72 h) is 3 µM; in [10] (molt-4) it was 2 µM; in data set [15] (Homo sapiens, SW-620, 72 h) it was 6 µM; in [16], 4 µM; in data set [18] (Homo sapiens, NCI-H460, 72 h), 2 µM. Besides, the Drug uptake result in data set [8] was “Active”; in data set [11], “Active”; in [17], “Not Active”; in data set [19] it was “Active”.

Turning to `O=[N+]([O-])c1ccc(Cl)c(/C=C/c2nc3ccccc3[nH]2)c1`, the IC50 in [7] (Homo sapiens, HCT-116, 72 h) is 4 µM; in data set [10] (Homo sapiens, MOLT-4, 72 h), greater than 100 µM; in [15] (Homo sapiens, SW-620, 72 h), 28 µM; in data set [16] it was 32 µM; in data set [18] (Homo sapiens, NCI-H460, 72 h), greater than 100 µM.

Take `O=[N+]([O-])c1ccc2c(ccc3nc4ccccc4n32)c1`: the IC50 in data set [7] (Homo sapiens, HCT-116, 72 h) worked out at 6 µM; in data set [10] (Homo sapiens, MOLT-4, 72 h), 3 µM; in data set [15] (Homo sapiens, SW-620, 72 h) it was 6 µM; in data set [16], 4 µM; in [18] (Homo sapiens, NCI-H460, 72 h) it was 8 µM.

`N#Cc1cc2cc(N)ccc2n2c1nc1ccccc12` [listing 1 of 2 here]: the shift in melting temperature (ΔTm) (in general, the shift of the melting midpoint relative to a reference) in [20] was determined as 1.9 °C; in data set [23], 0.9 °C; in data set [24] it was 0.2 °C. Moreover, the values for the log Ks in [2] and in data set [21] were 5.5 and 5.1, respectively. Also, the result in data set [22] was Active.

On to `N#Cc1cc2cc(N)ccc2n2c1nc1ccccc12` [listing 2 of 2 here], for which the Activity in data set [3] is on record as 6%; in data set [4], 25%; in data set [5] it was 47%; in data set [6] it was 20%; in data set [9], 28%; in data set [12], 3%. For the same compound, the Activity in data set [13] is on record as 62%; in data set [14], 18%. The IC50 in data set [7] (hct-116) was found to be 4 µM; in [10] (molt-4), 6 µM; in data set [15] (sw-620) it was 4 µM; in [18] (nci-h460), 3 µM. Besides, the solubility entry in data set [25] is “Insoluble”.
